Holding throughout (assay type): functional
The species entered for assay [1] is Homo sapiens. The experiment in a line: Mean percent inhibition of aqueous superoxide anion production in isolated human neutrophil assay at 1 mM using water as solvent. A digest of the protocol:
(§1)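 The carotenoid phospholipid isomer mix was dispersed in deionized water without heat, detergent or additives. Isolated human PMNs (Percoll gradient, hypotonic erythrocyte lysis, washed in PIPES-HSA-glucose buffer, pH 7.4) were preincubated 5 min with the suspension, then PMA-stimulated. Superoxide was spin-trapped with 10 mM DEPMPO and the DEPMPO-OOH signal measured by X-band EPR. Inhibition is expressed relative to the no-compound control signal.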

For assay [2], the species on record is Homo sapiens. The experiment in a line: Mean percent inhibition of aqueous superoxide anion production in isolated human neutrophil assay at 10 mM using water as solvent. The essentials:
as §1

Assay [3] is filed under the species Homo sapiens. The experiment in a line: Mean percent inhibition of aqueous superoxide anion production in isolated human neutrophil assay at 3 mM using ethanol as solvent. A digest of the protocol: (§2)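 Human PMNs from one donor's venous blood were isolated on a Percoll gradient (1.080 g/mL, 400g, 20 min, 20 C), erythrocytes removed by hypotonic lysis, and cells washed in PAG buffer (PIPES pH 7.4, 0.003% HSA, 0.1% glucose). Carotenoid phospholipid isomer mix was taken from a 41.2% EtOH stock (0.4% EtOH final). Cells were preincubated 5 min, then PMA-stimulated. The DEPMPO-OOH adduct (10 mM DEPMPO) was read by X-band EPR, and % inhibition set against the no-compound control.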

Assay [4] is filed under the species Homo sapiens. The experiment in a line: Mean percent inhibition of aqueous superoxide anion production in isolated human neutrophil assay at 3 mM using water as solvent. A digest of the protocol: as §1
For assay [5], the species on record is Homo sapiens. Kind of assay: Mean percent inhibition of aqueous superoxide anion production in isolated human neutrophil assay at 0.1 mM using ethanol as solvent. The essentials:
as §2

The species named for assay [6] is Homo sapiens. The experiment in a line: Mean percent inhibition of aqueous superoxide anion production in isolated human neutrophil assay at 0.3 mM using ethanol as solvent. The essentials: as §2
Assay [7] is filed under the species Homo sapiens. The experiment in a line: Mean percent inhibition of aqueous superoxide anion production in isolated human neutrophil assay at 0.5 mM using water as solvent. The essentials:
as §1

Assay [8] is filed under the species Homo sapiens. The experiment in a line: Mean percent inhibition of aqueous superoxide anion production in isolated human neutrophil assay at 1 mM using ethanol as solvent. The essentials:
as §2

The species named for assay [9] is Homo sapiens. The experiment in a line: Mean percent inhibition of aqueous superoxide anion production in isolated human neutrophil assay at 0.5 mM using ethanol as solvent. A digest of the protocol: as §2

Regarding `CC1=C(/C=C/C(C)=C/C=C/C(C)=C/C=C/C=C(C)/C=C/C=C(\C)C(=O)OC(CO)COP(=O)([O-])OCC[N+](C)(C)C)C(C)(C)CCC1.CC1=C(/C=C/C(C)=C/C=C/C(C)=C/C=C/C=C(C)/C=C/C=C(\C)C(=O)OCC(CO)OP(=O)([O-])OCC[N+](C)(C)C)C(C)(C)CCC1.CC1=C(/C=C/C(C)=C/C=C/C(C)=C/C=C/C=C(C)/C=C/C=C(\C)C(=O)OCC(O)COP(=O)([O-])OCC[N+](C)(C)C)C(C)(C)CCC1` (stereo not given), the Mean inhibition in the assay listed under Homo sapiens [1] is 24.6%; in the assay filed under Homo sapiens [2], 94.3%; in the assay filed under Homo sapiens [3] it was 98.7%; in the assay filed under Homo sapiens [4], 51.8%; in the assay filed under Homo sapiens [5] it was 13.3%; in the assay filed under Homo sapiens [6], 31.3%. Moreover, the Mean inhibition in the assay filed under Homo sapiens [7] is recorded as 18.2%; in the assay listed under Homo sapiens [8], 79.3%; in the assay filed under Homo sapiens [9], 61.7%.
As for `CC1=C(/C=C/C(C)=C/C=C/C(C)=C/C=C/C=C(C)/C=C/C=C(C)/C=C/C2=C(C)C(=O)C(OC(=O)CCC(=O)[O-])CC2(C)C)C(C)(C)CC(OC(=O)CCC(=O)[O-])C1=O.[Na+].[Na+]` (stereo not given) [DISODIUM SALT DISUCCINATE DIESTER OF ASTAXANTHIN], in the assay filed under Homo sapiens [5], the Mean inhibition is 38%.

The record behind these values is ChEMBL document CHEMBL1149224, “Direct superoxide anion scavenging by a highly water-dispersible carotenoid phospholipid evaluated by electron paramagnetic resonance (EPR) spectroscopy” (2004).
